Compound activity from PubChem BioAssay.
Most compounds without a hit are left out; they make up all but 2.3% or so of the library.
FN deposition inh = fibronectin deposition inhibition; inhibition, % at 12.6 µM; AH1F fibroblasts, Alexa488-fibronectin deposition fluorescence, overnight; 0.086% of 350,000 active;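 active means mean inhibition across replicates of 30% or more, regardless of how many single replicates reach that level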;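 further: positive control wells lacked labelled fibronectin entirely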
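Measured by – fluorescence 485/525 nm · System – AH1F fibroblast monolayer, labelled fibronectin deposition · Amount – 10000 cells per well · Buffer or medium – serum-reduced DMEM (2% serum) · Doses – single dose, pinned · Also added – fluorescent fibronectin at 24 nM final · Schedule – 1 h cell attachment, overnight exposure to compound and label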
TWEAK-Fn14 inh = inhibitors of TWEAK-Fn14 interaction signaling. TWEAK-stimulated Fn14 reporter cells, luciferase luminescence, 8 h. inhibition, % at 10 µM. 2% of 360,000 active. AID 1159606; in the data active means inhibition above about 50%
XiGFP reactiv = X-chromosome reactivation activator. XiGFP mouse fibroblasts, % GFP-positive cells imaging, 3 d; cells co-treated with 5-aza-dC sensitizer; scaled so ellipticine positive control = 100%. activation, % at 7.58 µM. 0.055% of 360,000 active;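 active means mean normalized replicate activation at least 10% and every replicate at or above 10%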;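 further: 0% = median of on-plate neutral control wells and 100% = ellipticine 6 µM median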
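System: XiGFP fibroblasts, SV40-immortalized. Medium: DMEM plus 5-aza-dC sensitizer. Doses: single point. Timing: 3 d treatment, 15 min room-temperature fixation. Control set: ellipticine 6 µM.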
TROY NFkB inh = inhibitors of TROY-dependent NF-kB signaling | Q293 LMP1-TROYcd NF-kB luciferase reporter, 4 h | inhibition, % at 10 µM | 0.98% of 360,000 active | AID 1347056;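 active means compounds whose plate-normalised and pattern-corrected inhibition of the luciferase reporter signal at the single screening dose is 50% or more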
LGR2 antag = blocks bursicon-induced cAMP signaling via Drosophila LGR2; HEK293 LGR2, CRE-luciferase, bursicon-stimulated, 4 h; inhibition, % at 9.99 µM; 0.35% of 380,000 active;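 active means drop in luminescence signal, shown as inhibition above about 50% in the replicate tests, limit read from the data, passing the limit was not always enough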;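 further: agonist challenge used bursicon conditioned medium at about half maximal strength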
EWS-Fli inh = inhibitors of EWS/Fli oncoprotein transcriptional activity | 0.67% of 350,000 active | A673 NR0B1-luciferase reporter, viability-normalised | inhibition, % at 12.6 µM | AID 651661;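 active means mean inhibition of at least 50% after viability correction, with every replicate also passing that limit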;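 further: firefly luciferase signal divided by Alamar Blue viability fluorescence both relative to DMSO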
* hit, by the source's call; · = no result given.

SMILES	FN deposition inh	TWEAK-Fn14 inh	XiGFP reactiv	TROY NFkB inh	LGR2 antag	EWS-Fli inh
O=C(O)c1cc(/C=C/c2ccc(N3CCOCC3)cc2)nc2ccccc12	3	40	0	9	69*	-5
C[C@@H]1CCCCO[C@H](CN(C)Cc2ccncc2)[C@H](C)CN([C@@H](C)CO)C(=O)c2cc(NC(=O)Nc3ccc(C(F)(F)F)cc3)ccc2O1	·	·	0	·	-5	34
C[C@H](CO)N1C[C@H](C)[C@@H](CN(C)C(=O)NC2CCCCC2)OCCCC[C@H](C)Oc2ccc(NC(=O)Nc3cccc4ccccc34)cc2C1=O	·	·	0	·	22	8
CCOC(=O)C1CCCN(C(=O)Cn2cccc2C(=O)c2ccccc2)C1 (stereo unspecified)	·	99*	·	30	·	·
COc1ccc(-c2sc3ccc(N4CCOCC4)cc3c2C#CCO)cc1	0	90*	0	54*	32	26
c1ccc(-c2cnc(-c3ccccc3)nc2)cc1	-4	67*	·	1	56*	·
O=c1oc(-c2ccccc2)nc2sc3c(c12)CCCC3	·	53*	·	-32	-40	·
COc1cc([N+](=O)[O-])cc(/C=N/NC(=O)c2ccc(C)nc2)c1O	11	10	0	-8	-12	·
C[C@H](CO)N1C[C@H](C)[C@H](CN(C)S(=O)(=O)c2ccc(F)cc2)Oc2ncc(C#Cc3ccc(F)cc3)cc2C1=O	·	·	1	·	1	11
CC(C)CC#Cc1ccc2c(c1)O[C@@H](CN(C)C(=O)NC(C)C)[C@H](C)CN([C@@H](C)CO)S2(=O)=O	·	·	-2	·	4	11
C[C@@H]1CN([C@H](C)CO)C(=O)c2cc(NS(C)(=O)=O)ccc2O[C@@H](C)CCCCO[C@@H]1CN(C)C	7	·	0	·	7	-5
Cc1ccc(NC(=O)/C(C#N)=C/c2cc(C)n(-c3ccc(N4CCOCC4)c([N+](=O)[O-])c3)c2C)c(C)c1	·	54*	·	13	6	·
O=C(C[C@H]1C[C@H]2c3cc(NS(=O)(=O)c4ccc(F)cc4)ccc3O[C@H]2[C@H](CO)O1)NCc1cccnc1	-7	·	0	·	6	0
O=C(Nc1ccccc1)Nc1cc(OCC(F)(F)F)cc(OCC(F)(F)F)c1	5	59*	0	43	30	44
CC(=O)Nc1ccc(-c2ccnc3c2CC(C)(C(=O)NCc2ccco2)O3)cc1 (stereo unspecified)	11	19	0	22	10	54*
COc1ccc(CC(=O)N2CCOCC2)cc1OC	·	12	·	0	·	·
COc1ccc2c3c(n(C)c2c1)[C@H](CO)N(C(=O)C1CC1)CC31CCN(C(=O)c2ccncc2)CC1	·	·	0	·	-21	8
CN1c2ccccc2C(C)(C)C12C=Cc1cc(O)ccc1O2 (stereo unspecified)	·	53*	·	34	18	7
O=C1C(=C(I)I)c2ccccc2-c2ccccc21	55*	104*	3	64*	103*	58*
OC[C@H]1[C@@H](c2ccc(C#Cc3cccnc3)cc2)[C@H]2CN(Cc3ccccc3F)CCCCN21	·	·	0	·	7	25
c1ccc(N2CCN(c3ncnc4scc(-c5cccs5)c34)CC2)cc1	0	64*	·	31	34	·
Cc1cccc(C(P(=O)(c2ccccc2)c2ccccc2)P(=O)(c2ccccc2)c2ccccc2)n1	-3	79*	0	-1	-5	·
Oc1ccc(O)c(-c2cnns2)c1	0	57*	0	0	12	·
CC(=O)c1c(C)[nH]c(C(=O)OCCOc2ccccc2)c1C	-8	-19	0	62*	68*	-15
O=C1S/C(=C\c2ccc(N3CCOCC3)o2)C(=O)N1Cc1ccc(F)cc1	·	52*	·	14	·	·
CC1=NN(c2nc(N)nc(/C(C#N)=C/c3ccc([N+](=O)[O-])o3)n2)C(C)(C)C1	-3	71*	73*	-1	-26	70*
Cc1ccc2oc(C(=O)N3CCN(c4cccc(C)n4)CC3)c(C)c2c1	0	69*	0	-33	-14	-38
C[C@H]1CCCCO[C@H](CN(C)Cc2ccc(C(=O)Nc3ccccc3N)cc2)[C@@H](C)CN([C@@H](C)CO)C(=O)c2cc(N(C)C)ccc2O1	·	·	0	·	·	·
CCc1cccc(CC)c1NC(=O)CSc1nc2ccc(N3C(=O)C4C5C=CC(C5)C4C3=O)cc2s1 (stereo unspecified)	9	14	·	20	·	·
COc1ccc(NC(=O)C(=O)NCCC2CCCCN2S(=O)(=O)c2ccccc2)cc1 (stereo unspecified)	-1	21	0	17	-1	52*
